This is an account of results in PMC8900268 (Journal of medicinal chemistry, 2021).

For test [1], the system named is MOLT-4 cells. Put plainly: MTS cell viability assay in MOLT-4 cells. In kind it is cell-based. As to conditions: Homo sapiens, MOLT-4, 48 h, read-out: IC50, cell-killing potency in MOLT-4.
The target in a further test is BCL-2:Bim interaction (Homo sapiens, UniProt P10415). The test can be described thus: Co-immunoprecipitation of Bim with BCL-2 in RS4. In kind it is cell-based. The settings on record: RS4;11 cells, 12 h, immunoprecipitation with BCL-2. Put shortly:
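RS4;11 cells were treated with test compound for 12 h, ±VHL-032. Lysis in IP buffer with protease/phosphatase inhibitors, then 15000 rpm spin. 1 mg lysate was precleared with mouse IgG and protein A/G agarose for 1 h at 4 °C. IP with 2 μg anti-BCL-2 (or IgG) overnight at 4 °C, then beads for 2 h. After three washes, immunoblotted for Bim. Inputs probed for Bim, BCL-2 and β-actin. Two independent experiments.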

In the next test the test system is RS4;11 cells. The test can be described thus: MTS cell viability assay in RS4. In kind it is cell-based. As to conditions: for activity loss (IC50 change) after pre-treatment with VHL-032: RS4;11 cells, 48 h, pre-treatment with VHL-032 (10 μM).
In test [2] the target is BCL-XL (Homo sapiens, UniProt P40337+Q07817). Put plainly: AlphaScreen displacement binding assay, BCL-XL. The settings on record: displacement of Biotin-Bad.
Test [3] has as its target {BCL-2:compound:VCB} ternary complexes (Homo sapiens, UniProt P10415+P40337). Put plainly: NanoBRET ternary complex formation with BCL-2 and VCB in live 293T cells. In kind it is cell-based. The settings on record: 6 h. The method in brief: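 HEK 293T cells were transfected with 1 μg HaloTag-VHL, 10 ng HiBit-BCL-2 and 10 ng LgBit. After 24 h, 2×10^4 cells/well were placed in phenol-red-free Opti-MEM with 4% FBS ± HaloTag NanoBRET 618 ligand overnight at 37 °C. Serially diluted test compound was added for 6 h, then Nano-Glo substrate. mBRET ratio calculated. Mean ± s.e.m. of two independent experiments in triplicate.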

A further test deals with human platelets. The settings on record: earlier study; ref 10a; cited from earlier work.
In test [4] the target is BCL-2 (Homo sapiens, UniProt P10415+P40337). The test can be described thus: AlphaScreen displacement binding assay, BCL-2. As to conditions: displacement of Biotin-Bim.
Test [5] concerns MOLT-4 cells. As to conditions: ref 10a; cited from earlier work.
The target in another test is BCL-XL with VCB (Homo sapiens, UniProt P40337+Q07817). The test can be described thus: AlphaLISA cell-free ternary complex formation, BCL-XL and VCB. In kind it is biochemical. Put shortly: (§1)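 Recombinant His-tagged BCL-2 or BCL-XL and GST-tagged VHL–elongin B–elongin C–Cul2 (VCB) were each added at 20 nM with a 4× serial dilution of test compound. Buffer: 25 mM HEPES pH 7.5, 100 mM NaCl, 0.1% BSA, 0.005% Tween 20. Incubation 30 min at room temperature, then glutathione donor beads for 15 min and anti-His acceptor beads for 45 min, both in the dark. AlphaLISA luminescence plotted against log concentration.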

The target of another test is BCL-2 with VCB (Homo sapiens, UniProt P10415+P40337). Put plainly: AlphaLISA cell-free ternary complex formation, BCL-2 and VCB. In kind it is biochemical. Put shortly: as §1
Test [6] concerns MOLT-4 cells. The test can be described thus: Apoptosis induction in MOLT-4 cells. In kind it is cell-based, human. The settings on record: caspase-3 mediated. Put shortly: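 MOLT-4 cells were given test compound for 16 h, then immunoblotted for cleaved and full caspase-3, cleaved and full PARP, and β-actin. Separately, cells (5×10^4/well) were pretreated ±2 μM QVD for 4 h, then given 10 nM compound for 48 h. Read by immunoblot, or by Annexin-V–Alexa Fluor 647 (1:50) plus PI (10 μg/mL) staining for 30 min at room temperature in the dark, then flow cytometry.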

Test [7] concerns the target T1, BCL-XL (Homo sapiens, UniProt Q07817). Put plainly: BCL-XL degradation in HEK 293T cells by immunoblotting. In kind it is cell-based. The method in brief: (§2)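 HEK 293T cells grown in DMEM with 10% FBS and 1% penicillin–streptomycin at 37 °C, 5% CO2, then treated with test compound. Lysates made with protease/phosphatase inhibitors, run on 4–20% Tris-glycine gels and transferred to PVDF. Blocked in 5% milk/TBS-Tween. Primary antibodies overnight at 4 °C, HRP secondary, ECL detection. Cleaved PARP probed as apoptosis marker.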

In the next test the test system is NCI-H211 cells. The test can be described thus: Cell viability assay in NCI-H211 cells. In kind it is cell-based. The settings on record: BCL-2/BCL-XL dual-dependent cells. Put shortly:
(§3)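 Cells were seeded at 50,000/well in complete medium and dosed 30 min later at nine concentrations in triplicate. Viability was read by MTS after 48 h. Percentage viability was fitted by non-linear regression.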

Test [8] deals with T1, BCL-XL. The test can be described thus: BCL-XL degradation in MOLT-4 cells by western blotting. In kind it is cell-based. Put shortly: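 MOLT-4 cells were exposed to test compound for 16 h across a concentration range. Other arms: 100 nM time course; 100 nM for 16 h, then washout; and pretreatment with 10 μM VHL-032 or 1 μM MG-132 before 12 h exposure. Lysates were immunoblotted for BCL-XL and β-actin. Band densities were normalised to β-actin. Mean ± SD of three independent experiments in triplicate.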

The subject of the next test is MCL-1. Put plainly: MCL-1 levels in HEK 293T cells by immunoblotting. In kind it is cell-based. The method in brief:
as §2

Test [9] concerns the target T1, BCL-XL. The test can be described thus: BCL-XL protein levels in human platelets by western blotting. In kind it is cell-based. As to conditions: 16 h treatment. The method in brief:
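Platelets came from purchased human platelet-rich plasma in acid citrate buffer with 1 μM PGE1 and 0.2 units/mL apyrase (final). They were pelleted at 1200 g for 10 min, washed and resuspended in HEPES Tyrode's buffer with the same PGE1/apyrase. Platelets were treated with test compound for 16 h, then immunoblotted for BCL-XL.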

Test [10] concerns the target BCL-2 (Homo sapiens, UniProt P10415). The test can be described thus: BCL-2 degradation by western blotting in MOLT-4 and RS4. In kind it is cell-based. The settings on record: 16 h.
Another test relates to NCI-H146 cells. The test can be described thus: Cell viability assay in NCI-H146 cells. In kind it is cell-based. As to conditions: BCL-2/BCL-XL dual-dependent cells. Put shortly: as §3

On to `Cc1ncsc1-c1ccc([C@H](C)NC(=O)[C@@H]2C[C@@H](O)CN2C(=O)[C@@H](NC(=O)CCCCCC(=O)N2CCN(CC[C@H](CSc3ccccc3)Nc3ccc(S(=O)(=O)NC(=O)c4ccc(N5CCN(CC6=C(c7ccc(Cl)cc7)CCC(C)(C)C6)CC5)cc4)cc3S(=O)(=O)C(F)(F)F)CC2)C(C)(C)C)cc1` [DT2216], for which the IC50 in the test on MOLT-4 cells [1] is 75.3 ± 9.1 nM; in the test with RS4;11 cells (Homo sapiens, RS4-11, 48 h, read-out: IC50, cell-killing potency in RS4;11), 212 ± 27.4 nM. At BCL-2:Bim interaction, the “effect on BCL-2:Bim interaction” value is “minimal effect”. Moreover, the “activity loss (IC50 change) after pre-treatment with VHL-032” value in the test on RS4;11 cells is on record as “no significant IC50 value changes”. Further, the Kd on BCL-XL [2] (Kd BCL-XL w VHL, ternary binding, with GST-VCB) worked out at 2.18 ± 0.51 nM; on BCL-XL [2] (Kd BCL-XL w/o VHL, binary binding, without VCB), 7.58 ± 0.62 nM; on BCL-2 [4] (Kd BCL-2 w VHL, ternary binding, with GST-VCB), 1.46 ± 0.41 nM; at BCL-2 [4] (Kd BCL-2 w/o VHL, binary binding, without VCB), 2.25 ± 0.33 nM. Moreover, the “formation of {BCL-2:compound:VCB} ternary complexes in live cells” value (“formation … in live cells” below) in test [3] is listed as “could not”. In the test with human platelets, the “selectivity for MOLT-4 over human platelets” value was ~ 200 fold. In addition, the “fold more potent than warhead ABT-263 against MOLT-4” value with MOLT-4 cells [5] is on record as 4 fold.
As to `Cc1ncsc1-c1ccc([C@H](C)NC(=O)[C@@H]2C[C@@H](O)CN2C(=O)[C@@H](NC(=O)CCCCCCCCC(=O)NC[C@@]2(C)CCC(c3ccc(Cl)cc3)=C(CN3CCN(c4ccc(C(=O)NS(=O)(=O)c5ccc(N[C@H](CCN6CCOCC6)CSc6ccccc6)c(S(=O)(=O)C(F)(F)F)c5)cc4)CC3)C2)C(C)(C)C)cc1` [PZ703a, N^1-(((S)-4’-Chloro-4-methyl-6-((4-(4-(((4-(((R)-4-morpholino-1-(phenylthio)butan-2-yl)amino)-3-((trifluoromethyl)sulfonyl)phenyl)sulfonyl)carbamoyl)phenyl)piperazin-1-yl)methyl)-2,3,4,5-tetrahydro-[1,1’-biphenyl]-4-yl)methyl)-N^10-((S)-1-((2S,4R)-4-hydroxy-2-(((S)-1-(4-(4-methylthiazol-5-yl)phenyl)ethyl)carbamoyl)pyrrolidin-1-yl)-3,3-dimethyl-1-oxobutan-2-yl)decanediamide], in the test with RS4;11 cells, the “activity loss (IC50 change) after pre-treatment with VHL-032” value worked out at 2.6 fold. The “formation of ternary complexes with BCL-XL and VCB” value at BCL-XL with VCB was “can form stable ternary complexes”. Moreover, the “formation … in live cells” value in [3] is recorded as “able to form”. In addition, the “formation of ternary complexes with BCL-2 and VCB” value at BCL-2 with VCB is “can form stable ternary complexes”.
With `Cc1ncsc1-c1ccc([C@H](C)NC(=O)[C@@H]2C[C@@H](O)CN2C(=O)[C@@H](NC(=O)CCCCCCCCC(=O)NC[C@]2(C)CCC(c3ccc(Cl)cc3)=C(CN3CCN(c4ccc(C(=O)NS(=O)(=O)c5ccc(N[C@H](CCN6CCOCC6)CSc6ccccc6)c(S(=O)(=O)C(F)(F)F)c5)cc4)CC3)C2)C(C)(C)C)cc1` [PZ703b, N^1-(((R)-4’-Chloro-4-methyl-6-((4-(4-(((4-(((R)-4-morpholino-1-(phenylthio)butan-2-yl)amino)-3-((trifluoromethyl)sulfonyl)phenyl)sulfonyl)carbamoyl)phenyl)piperazin-1-yl)methyl)-2,3,4,5-tetrahydro-[1,1’-biphenyl]-4-yl)methyl)-N^10-((S)-1-((2S,4R)-4-hydroxy-2-(((S)-1-(4-(4-methylthiazol-5-yl)phenyl)ethyl)carbamoyl)pyrrolidin-1-yl)-3,3-dimethyl-1-oxobutan-2-yl)decanediamide], the “induction of apoptosis in MOLT-4 cells” value with MOLT-4 cells [6] is “potently induced apoptosis”. The “BCL-XL degradation in HEK 293T cells” value at BCL-XL [7] was “effectively induce BCL-XL degradation”. Moreover, the “killing of NCI-H211 cells” value in the test on NCI-H211 cells was “efficiently kill”. Also, the “effect on BCL-2:Bim interaction” value on BCL-2:Bim interaction was “can inhibit BCL-2:Bim interaction”. Moreover, the “BCL-XL degradation (in words)” value at BCL-XL [8] is “rapid and durable BCL-XL degradation”. On BCL-XL with VCB, the “formation of ternary complexes with BCL-XL and VCB” value was “can form stable ternary complexes”. Besides, the “formation … in live cells” value in [3] is on record as “able to form”. In addition, the “MCL-1 decrease in HEK 293T cells” value with MCL-1 is on record as “no MCL-1 decrease was observed”. For the same molecule, the “effect on BCL-XL protein levels in platelets” value on BCL-XL [9] is “did not cause significant changes”. Moreover, on BCL-2 with VCB, the “formation of ternary complexes with BCL-2 and VCB” value is “can form stable ternary complexes”. Besides, at BCL-2 [10], the “BCL-2 degradation (in words)” value was “did not observe significant BCL-2 degradation”. Moreover, the “killing of NCI-H146 cells” value in the test with NCI-H146 cells is on record as “efficiently kill”.
